The values that follow come from PubChem BioAssay.

Each structure is given as a SMILES string. Active and inactive are the calls of the source.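 How the source made its calls, unless noted: active means current rise at least 3 SD above the untreated control mean in each of two repeat wells; inactive means the rest.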

Experiment [1] deals with Potassium voltage-gated channel subfamily KQT member 1 (Homo sapiens) (UniProt P51787). As to the kind of experiment: KCNQ1 channel current potentiators, confirmation, orthogonal assay for KCNQ1 potentiator project, IonWorks patch clamp, KCNQ1-CHO cells (AID 493184). To be noted: automated patch clamp current, at 10 µM. Summed up:
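Test system: KCNQ1-expressing CHO cells. Medium: pH 7.4 external bath. Probe or stimulus: voltage step from -90 mV holding to +40 mV, 2,000 ms. Compound: 10 µM final, single point. Detection: automated perforated-patch electrophysiology. Read-out: percent current increase versus pre-compound level. Repeats: two replicates.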

Experiment [2] addresses Potassium voltage-gated channel subfamily E member 1 (Homo sapiens) + Potassium voltage-gated channel subfamily KQT member 1 (Homo sapiens) (UniProt P15382+P51787). As to the kind of experiment: KCNQ1/KCNE1 complex potentiators, confirmation, selectivity assay for KCNQ1 potentiator project, thallium flux, CHO-K1 KCNQ1/E1 cells (AID 493186;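 active means mean duplicate activation above the buffer control mean plus 5 SD of those controls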). The conditions noted are these: FluxOR thallium flux, at 10 µM. The method in brief:
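Material: CHO-K1 cells with KCNQ1/E1 / Timing: dye 90 min, compound 20 min, room temperature / Technique: kinetic thallium-sensitive FluxOR dye fluorescence / Read-out: percent activation scaled between buffer and R-L3 ratio signals / Replicates: tested in duplicate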

Chain of Potassium voltage-gated channel subfamily KQT member 1 (Homo sapiens) (P51787 whole entry, looked up): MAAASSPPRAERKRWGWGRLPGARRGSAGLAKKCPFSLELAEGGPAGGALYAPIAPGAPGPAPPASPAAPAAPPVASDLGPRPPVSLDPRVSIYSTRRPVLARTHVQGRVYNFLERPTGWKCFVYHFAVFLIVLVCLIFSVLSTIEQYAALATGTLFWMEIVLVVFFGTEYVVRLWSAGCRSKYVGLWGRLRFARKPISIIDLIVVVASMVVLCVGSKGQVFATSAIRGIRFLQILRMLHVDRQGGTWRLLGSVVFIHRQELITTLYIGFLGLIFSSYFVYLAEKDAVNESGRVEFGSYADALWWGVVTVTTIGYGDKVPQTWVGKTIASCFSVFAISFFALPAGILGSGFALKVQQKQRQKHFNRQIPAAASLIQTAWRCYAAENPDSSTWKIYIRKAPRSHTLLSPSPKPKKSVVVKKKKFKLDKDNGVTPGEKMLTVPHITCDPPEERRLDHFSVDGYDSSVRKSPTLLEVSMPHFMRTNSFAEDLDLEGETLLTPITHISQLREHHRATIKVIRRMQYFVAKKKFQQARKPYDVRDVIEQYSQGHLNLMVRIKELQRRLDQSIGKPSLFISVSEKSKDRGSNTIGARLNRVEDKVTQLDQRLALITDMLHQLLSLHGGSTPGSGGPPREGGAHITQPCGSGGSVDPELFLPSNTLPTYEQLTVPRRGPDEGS
Chain of Potassium voltage-gated channel subfamily E member 1 (Homo sapiens) + Potassium voltage-gated channel subfamily KQT member 1 (Homo sapiens) (P51787 whole entry, looked up): as the sequence (P51787 whole entry, looked up) above

Regarding `O=C(O)CCCN1C(=O)/C(=C\c2ccc(-c3nc4ccccc4s3)o2)SC1=S`, the outcome in experiment [1] and in experiment [2] was inactive.
Consider `COc1cc(C2(c3ccc(O)c(OC)c3)C(=O)Nc3c(C)cc(Br)cc32)ccc1O`, for which the outcome in experiment [1] was inactive.
Turning to `CN(C)CCCN(C(=O)CCc1ccccc1)c1nc2ccc(F)cc2s1`, in experiment [1], the outcome was inactive.
Take `CCCCCCCCCC[n+]1cccc2c3ccccc3ccc21`: in experiment [1], the outcome was inactive.
With `O=C(Nc1ccnn1C1CCN(Cc2cc3ccccc3[nH]2)CC1)C1CCOC1` (configuration not stated), the result in experiment [1] was inactive.
Same read-out and setting: under `CN(CCCNC(=O)CCCOc1cc(=O)n(C)c2ccccc12)Cc1ccccc1` stands “inactive”.
Consider `CN(C)S(=O)(=O)N1CCC(CCCC2CCN(S(=O)(=O)N(C)C)CC2)CC1`, for which the result in experiment [1] was inactive.
As for `CCCc1nc2oc3c(NCCCN(C)C)ncnc3c2c2c1CCCC2`, in experiment [1], the result was inactive.
`CCN(CC)c1ncnc2sc3c(c12)CCC3`: the outcome in experiment [1] and in experiment [2] was inactive.
In the case of `Cc1ccc(C(=O)O)cc1N=Cc1cc(Br)cc(Br)c1O`, in experiment [1], the result was inactive.
For `CCCCN(CC)CCCNC(=O)c1cc2cc3ccc(C)cc3nc2o1`, in experiment [1], the outcome was inactive.
Still for that read-out and setting: under `COc1cc(NC(=O)CSc2ncnc3sc4c(c23)CCC(C)C4)c(C(=O)O)cc1OC` (configuration not stated) stands “inactive”; under `Cc1ccc2c(c1)C1CN(C)CCC1N2C(=S)NC(=O)c1ccc(Br)cc1` (configuration not stated), “inactive”.
In the case of `CC(C)NS(=O)(=O)c1ccc(NC(=O)C(C)Oc2ccc(C(=O)c3ccccc3)cc2)cc1` (configuration not stated), the outcome in experiment [1] and in experiment [2] was inactive.
Regarding `Cc1cc(C)c2c(=O)n(CC(=O)Nc3cccc(Cl)c3C)sc2n1`, the outcome in experiment [1] was inactive.
In the case of `O=C1C=CC(=O)N1CCNc1ncc(C(F)(F)F)cc1Cl`, the outcome in experiment [1] and in experiment [2] was inactive.
For `Cc1nn(-c2cc(C(F)(F)F)ccc2Cl)c2nc(C(Cl)(Cl)Cl)[nH]c(=O)c12`, in experiment [1], the outcome was inactive.
Take `COc1ccc(NS(=O)(=O)c2ccc3ccccc3c2)c2ncccc12`: in experiment [1], the result was inactive.
